# According to ChEMBL document CHEMBL1165947, “Synthesis and antitumor activity of 2,5-bis(3'-indolyl)-furans and 3,5-bis(3'-indolyl)-isoxazoles, nortopsentin analogues” (Bioorg Med Chem, 2010):
# Assays:
# Assay type in all cases: functional, cell-based
# [1] = Cytotoxicity against human BXF 1218L cells after 4 days by modified propidium iodide staining-based fluorescence assay; conditions: 96 h
# How it was run: (§1)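 Cells cultured in RPMI 1640 with 10% fetal calf serum and 0.1 mg/mL gentamicin at 37 °C, 5% CO2. Cells from exponential cultures were trypsinized and plated at 4.000-20.000 cells/well by line. After 24 h recovery, compounds were added at five log-spaced concentrations (highest 100 μg/mL) for 4 days. Proliferation was read as DNA content with aqueous propidium iodide (7 μg/ml), fluorescence ex 530/em 620 nm. Points were run in triplicate.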
# T-24 = assay: Cytotoxicity against human T24 cells after 4 days by modified propidium iodide staining-based fluorescence assay; conditions: T-24, 96 h; how it was run: as §1
# SF-268 = assay: Cytotoxicity against human SF268 cells after 4 days by modified propidium iodide staining-based fluorescence assay; conditions: SF-268, 96 h; how it was run: as §1
# HCT-116 = assay: Cytotoxicity against human HCT116 cells after 4 days by modified propidium iodide staining-based fluorescence assay; conditions: HCT-116, 96 h; how it was run: as §1
# HT-29 = assay: Cytotoxicity against human HT-29 cells after 4 days by modified propidium iodide staining-based fluorescence assay; conditions: HT-29, 96 h; how it was run: as §1
# [2] = Cytotoxicity against human GXF251L cells after 4 days by modified propidium iodide staining-based fluorescence assay; conditions: GXF 251L, 96 h; how it was run: as §1
# [3] = Cytotoxicity against human LXFL 1121L cells after 4 days by modified propidium iodide staining-based fluorescence assay; conditions: 96 h; how it was run: as §1
# [4] = Cytotoxicity against human LXFA 289L cells after 4 days by modified propidium iodide staining-based fluorescence assay; conditions: 96 h; how it was run: as §1
# [5] = Cytotoxicity against human LXFA 526L cells after 4 days by modified propidium iodide staining-based fluorescence assay; conditions: 96 h; how it was run: as §1
# A549 = assay: Cytotoxicity against human A549 cells after 4 days by modified propidium iodide staining-based fluorescence assay; conditions: A549, 96 h; how it was run: as §1
# [6] = Cytotoxicity against human LXFA 629L cells after 4 days by modified propidium iodide staining-based fluorescence assay; conditions: 96 h; how it was run: as §1
# NCI-H460 = assay: Cytotoxicity against human H460 cells after 4 days by modified propidium iodide staining-based fluorescence assay; conditions: NCI-H460, 96 h; how it was run: as §1
# [7] = Cytotoxicity against human MAXF 401NL cells after 4 days by modified propidium iodide staining-based fluorescence assay; conditions: 96 h; how it was run: as §1
# MCF7 = assay: Cytotoxicity against human MCF7 cells after 4 days by modified propidium iodide staining-based fluorescence assay; conditions: MCF7, 96 h; how it was run: as §1
# [8] = Cytotoxicity against human MEXF 276L cells after 4 days by modified propidium iodide staining-based fluorescence assay; conditions: MEXF276L, 96 h; how it was run: as §1
# [9] = Cytotoxicity against human MEXF 462NL cells after 4 days by modified propidium iodide staining-based fluorescence assay; conditions: 96 h; how it was run: as §1
# [10] = Cytotoxicity against human MEXF 520L cells after 4 days by modified propidium iodide staining-based fluorescence assay; conditions: 96 h; how it was run: as §1
# [11] = Cytotoxicity against human 899L cells after 4 days by modified propidium iodide staining-based fluorescence assay; conditions: 96 h; how it was run: as §1
# OVCAR-3 = assay: Cytotoxicity against human OVCAR-3 cells after 4 days by modified propidium iodide staining-based fluorescence assay; conditions: OVCAR-3, 96 h; how it was run: as §1
# [12] = Cytotoxicity against human 1657L cells after 4 days by modified propidium iodide staining-based fluorescence assay; conditions: 96 h; how it was run: as §1
# PANC-1 = assay: Cytotoxicity against human PANC1 cells after 4 days by modified propidium iodide staining-based fluorescence assay; conditions: PANC-1, 96 h; how it was run: as §1
# CWR22R = assay: Cytotoxicity against human 22Rv1 cells after 4 days by modified propidium iodide staining-based fluorescence assay; conditions: 22Rv1, 96 h; how it was run: as §1
# DU-145 = assay: Cytotoxicity against human DU145 cells after 4 days by modified propidium iodide staining-based fluorescence assay; conditions: DU-145, 96 h; how it was run: as §1
# LNCaP = assay: Cytotoxicity against human LNCAP cells after 4 days by modified propidium iodide staining-based fluorescence assay; conditions: 96 h; how it was run: as §1
# [13] = Cytotoxicity against human PC3M cells after 4 days by modified propidium iodide staining-based fluorescence assay; conditions: PC-3M, 96 h; how it was run: as §1
# [14] = Cytotoxicity against human 1752L cells after 4 days by modified propidium iodide staining-based fluorescence assay; conditions: 96 h; how it was run: as §1
# [15] = Cytotoxicity against human 1781L cells after 4 days by modified propidium iodide staining-based fluorescence assay; conditions: 96 h; how it was run: as §1
# [16] = Cytotoxicity against human RXF 486L cells after 4 days by modified propidium iodide staining-based fluorescence assay; conditions: 96 h; how it was run: as §1
# [17] = Cytotoxicity against human UXF 1138L cells after 4 days by modified propidium iodide staining-based fluorescence assay; conditions: 96 h; how it was run: as §1
# P388 = assay: Cytotoxicity against mouse P388 cells
compound,measurement,setting,value
Cn1cc(-c2cc(-c3cn(C)c4ccccc34)on2)c2ccccc21,IC50,[1],20 µg/mL
same,IC50,T-24,40.6 µg/mL
same,IC50,SF-268,24.6 µg/mL
same,IC50,HCT-116,29.5 µg/mL
same,IC50,HT-29,32.7 µg/mL
same,IC50,[2],7.2 µg/mL
same,IC50,[3],21 µg/mL
same,IC50,[4],18.7 µg/mL
same,IC50,[5],11.5 µg/mL
same,IC50,A549,5.1 µg/mL
same,IC50,[6],4.2 µg/mL
same,IC50,NCI-H460,18.4 µg/mL
same,IC50,[7],28.8 µg/mL
same,IC50,MCF7,21.5 µg/mL
same,IC50,[8],13.3 µg/mL
same,IC50,[9],37.8 µg/mL
same,IC50,[10],24.1 µg/mL
same,IC50,[11],14.9 µg/mL
same,IC50,OVCAR-3,11.1 µg/mL
same,IC50,[12],29.9 µg/mL
same,IC50,PANC-1,8.8 µg/mL
same,IC50,CWR22R,14.1 µg/mL
same,IC50,DU-145,18.3 µg/mL
same,IC50,LNCaP,11.5 µg/mL
same,IC50,[13],28.1 µg/mL
same,IC50,[14],24.2 µg/mL
same,IC50,[15],38.7 µg/mL
same,IC50,[16],29.3 µg/mL
same,IC50,[17],4.8 µg/mL
Cn1c(-c2cn(C)c3cc(Br)ccc23)cnc1-c1cn(C)c2cc(Br)ccc12 [N-METHYL NORTOPSENTIN A],IC50,P388,800 nM
